ChEMBL document CHEMBL5712072, “Epigenetic targeting of Hedgehog pathway transcriptional output through BET bromodomain inhibition” (Nat Med, 2014)
Calls of active or inactive are those of the source. The rule behind the calls is not given here.

Key:
[1] = Induction of apoptosis in human Med1 cells assessed as viable cells by annexin-V/PI staining based flow cytometric analysis (reference value: 96.4%); format: functional, Medulloblastoma cell
Hh-Light2 [2] = assay: Upregulation of Ptch1 mRNA level in […] Hh-Light2 cells transfected with full length murine Gli2 by RT-PCR analysis; format: functional, cell-based; conditions: dose 1.0 µM
Method in brief: (§1)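 Hh-Light2 cells were transiently transfected with HA-Gli2-FL (murine) or Myc-GLI2-DN (N-terminally truncated human) and treated with drugs 24 h post-transfection. Ptch1 mRNA was measured by qRT-PCR. Values are mean of triplicates ± SD.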

Medulloblastoma cell [3] = assay: Cytotoxicity in Ptch-mutated in […] medulloblastoma cells expressing wildtype SMO by CellTiter-Glo analysis; format: functional, cell-based
Medulloblastoma cell [4] = assay: Induction of apoptosis in mouse wildtype SMO expressing medulloblastoma cells assessed as late apoptotic cells by annexin-V/PI staining based flow cytometric analysis (reference value: 2.5%)
Hh-Light2 [5] = assay: Downregulation of Brd4 mRNA level in […] Hh-Light2 cells at 1 microM by qRT-PCR analysis; format: functional, cell-based
Method in brief: (§2)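 Hh-Light2 (mouse 3T3 Gli-luciferase reporter line) cells were stimulated with Shh-N conditioned medium or SAG, alone or with JQ1 1 uM. Gli1, Gli2, Ptch1, Sufu, Smo and Brd4 mRNA were measured by SYBR Green qRT-PCR. Values are mean of triplicates ± SD.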

Danio rerio = organism: Danio rerio; assay: Effect on heat shock treated transgenic zebra fish assessed as increase in eye diameter; format: functional, organism-based
Method in brief: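 Tg(hsp70l:shha-EGFP)+/− x TL embryos were heat shocked at 38 °C for 15 min at the 8-somite stage, then placed directly in JQ1 (0.6 or 6.0 um) or DMSO. At […] embryos were sorted GFP+/− into fresh drug. Eye dorsal axis length was scored at 56 hpf, n=12 per group; Student's t-test.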

Hh-Light2 [6] = assay: Upregulation of Smo mRNA level in […] Hh-Light2 cells at 1 microM by qRT-PCR analysis; format: functional, cell-based; method in brief: as §2
Medulloblastoma cell [7] = assay: Downregulation of BRD4 mRMA expression in […] Medulloblastoma cell expressing wildtype SMO at 1 microM by qRT-PCR analysis; format: functional, cell-based
Method in brief: (§3)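 SmoWT-MB cells were treated with JQ1 at 1 uM (GDC-0449 or LDE225 at 0.1 uM as comparators). Gli1, Gli2, Smo, Sufu and Brd4 mRNA were measured by SYBR Green quantitative RT-PCR. Values are mean of triplicates ± SD.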

Medulloblastoma cell [8] = assay: Antitumor activity in […] medulloblastoma expressing wildtype SMO xenografted in NSG mouse assessed as reduction in tumor growth at 50 mg/kg/day, ip; format: functional, organism-based
Method in brief: (§4)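 SmoWT-MB or SmoD477G-MB cells, 2x10e6 per flank, injected into both flanks of 4-6 week old NSG mice. After engraftment mice were randomized to vehicle, JQ1 50 mg/kg IP qd or GDC-0449 100 mg/kg PO qd until euthanasia was required. Tumor growth was measured by caliper; data are group means ± S.E.M.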

Hh-Light2 [9] = assay: Upregulation of Gli1 mRNA level in […] Hh-Light2 cells at 1 microM by qRT-PCR analysis; format: functional, cell-based; method in brief: as §2
MEF [10] = assay: Downregulation of BRD4 mRNA level in Sufu-/- MEF cells by qRT-PCR analysis; format: functional, cell-based; conditions: Mus musculus
Med1 [11] = assay: Induction of cell cycle arrest in […] Med1 cells assessed as decreased accumulation of cells in S phase by PI staining based FACS analysis; format: functional
Method in brief: (§5)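 Med1-MB cells were treated with JQ1, fixed in 70% ethanol for 30 min at 4 °C, and stained with PI plus RNase A at 37 °C for 45 min. Cells were filtered through 70 um mesh, and cell-cycle distribution was read by FACS.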

Medulloblastoma cell [12] = assay: Downregulation of sufu mRMA expression in […] Medulloblastoma cell expressing wildtype SMO at 1 microM by qRT-PCR analysis; format: functional, cell-based; method in brief: as §3
Medulloblastoma cell [13] = assay: Antitumor activity in […] medulloblastoma cells expressing SmoD477G mutant xenografted in NSG mouse assessed as decrease in tumor growth at 50 mg/kg/day, ip; format: functional, organism-based; method in brief: as §4
Medulloblastoma cell [14] = assay: Downregulation of Smo mRMA expression in […] Medulloblastoma cell expressing wildtype SMO at 1 microM by qRT-PCR analysis; format: functional, cell-based; method in brief: as §3
Hh-Light2 [15] = assay: Upregulation of Gli2 mRNA level in […] Hh-Light2 cells at 1 microM by qRT-PCR analysis; format: functional, cell-based; method in brief: as §2
[16] = Induction of apoptosis in human Med1 cells assessed as late apoptotic cells by annexin-V/PI staining based flow cytometric analysis (reference value: 0.60%); format: functional, Medulloblastoma cell
Hh-Light2 [17] = assay: Upregulation of Ptch1 mRNA level in […] Hh-Light2 cells at 1 microM by qRT-PCR analysis; format: functional, cell-based; method in brief: as §2
MEF [18] = assay: Downregulation of Gli2 transcription in Sufu-/- MEF cells at 1 microM by […] analysis; format: functional, cell-based; conditions: Mus musculus
Medulloblastoma cell [19] = assay: Induction of apoptosis in mouse wildtype SMO expressing medulloblastoma cells assessed as necrotic cells by annexin-V/PI staining based flow cytometric analysis (reference value: 22%)
Med1 [20] = assay: Induction of cell cycle arrest in […] Med1 cells assessed as increased accumulation of cells in G1 phase by PI staining based FACS analysis; format: functional; method in brief: as §5
Medulloblastoma cell [21] = assay: Induction of apoptosis in human wildtype SMO expressing medulloblastoma cells assessed as early apoptotic cells by annexin-V/PI staining based flow cytometric analysis (reference value: 0.59%); format: functional
Medulloblastoma cell [22] = assay: Antiproliferative activity against in […] medulloblastoma cells expressing SmoWT-MB cells from mouse assessed as cell proliferation by EdU analysis; format: functional, cell-based
Method in brief: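 SmoWT-MB cells given 0.1uM GDC-0449 or LDE225 (or JQ1 1 uM); 10uM EdU added for final 6-8hrs; EdU+ cells detected by Click-iT flow cytometry or imaging, DAPI counterstain; proliferation index = EdU+/DAPI+ cells; group means ± SD.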

[23] = Toxicity in NSG mouse xenografted with Med1 cells assessed as survival of mouse at 50 mg/kg/day, ip; format: organism-based; conditions: in vivo
Method in brief: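 Med1-MB cells carrying luciferase, 0.5x10e6, were injected into the cerebellum of NSG mice. After engraftment was confirmed, mice were randomized to JQ1 50 mg/kg IP daily or vehicle until euthanasia was required, and survival was recorded.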

Medulloblastoma cell [24] = assay: Antiproliferation of human Hh driven medulloblastoma cells by cell titre glo assay; format: functional, cell-based
Med1 [25] = assay: Downregulation of Gli1mRNA expression in […] Med1 cells at 1 microM by qRT-PCR analysis; format: functional, cell-based
Method in brief: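 Med1-MB cells were treated with JQ1 1 uM, and Gli1 mRNA was measured by SYBR Green qRT-PCR. Values are mean of triplicates ± SD.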

Hh-Light2 [26] = assay: Inhibition of full length murine Gli2 expressed in […] Hh-Light2 cells assessed as reduction in mRNA level at 1 microM by qRT-PCR analysis; format: cell-based; conditions: Mus musculus
Method in brief: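 Hh-Light2 cells were transiently transfected with HA-Gli2-FL using Turbofect and treated 24 h later with 1 uM JQ1, GDC-0449, LDE225 or SANT-1. Gli1 mRNA was measured by qRT-PCR. Values are mean of triplicates ± SD.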

[27] = target: Bromodomain-containing protein 4 (Danio rerio) (UniProt F1R5H6); assay: Inhibition of BRD4 in danio rerio assessed as decrease in GFP mRNA expression level by qRT-PCR analysis
Hh-Light2 [28] = assay: Upregulation of Sufu mRNA level in […] Hh-Light2 cells at 1 microM by qRT-PCR analysis; format: functional, cell-based; method in brief: as §2
Medulloblastoma cell [29] = assay: Induction of apoptosis in human wildtype SMO expressing medulloblastoma cells assessed as viable cells by annexin-V/PI staining based flow cytometric analysis (reference value: 74.9%); format: functional
[30] = Induction of apoptosis in human Med1 cells assessed as early apoptotic cells by annexin-V/PI staining based flow cytometric analysis (reference value: 1.09%); format: functional, Medulloblastoma cell
Med1 [31] = assay: Antitumor activity in […] Med1 cells xenografted in NSG mouse assessed as reduction in tumor growth at 50 mg/kg/day, ip; format: functional, organism-based
Method in brief: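 Med1-MB cells carrying a lentiviral luciferase reporter, 2x10e6 injected into the flank of 4-6 week old NSG mice. After engraftment was confirmed, mice were randomized to JQ1 50 mg/kg IP daily or vehicle. Tumor growth was followed by IVIS imaging as average radiance; tumor size was also recorded at day 21 of treatment.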

Hh-Light2 [32] = assay: Upregulation of Ptch1 mRNA level in […] Hh-Light2 cells transfected with […] GlI2 by RT-PCR analysis; format: functional, cell-based; conditions: dose 1.0 µM; method in brief: as §1
[33] = Induction of apoptosis in human Med1 cells assessed as necrotic cells by annexin-V/PI staining based flow cytometric analysis (reference value: 1.87%); format: functional, Medulloblastoma cell
Medulloblastoma cell [34] = assay: Antiproliferation of […] Hh driven medulloblastoma cells […] by cell titre glo assay; format: functional, cell-based
MEF [35] = assay: Downregulation of Gli1 mRNA level in Sufu-/- MEF cells at 1 microM by qRT-PCR analysis; format: functional, cell-based; conditions: Mus musculus
Method in brief: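 Sufu−/− MEFs were treated with DMSO or inhibitors at 1 uM, and Gli1/Gli2 mRNA was measured by SYBR Green qRT-PCR (mean of triplicates ± SD). A time course with JQ1 1 uM included a 3 h point.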

[36] = Cytotoxicity in Ptch-mutated human Med1 cells expressing wildtype SMO by CellTiter-Glo analysis; format: functional, cell-based

Sequence of Bromodomain-containing protein 4 (Danio rerio) (F1R5H6 whole entry): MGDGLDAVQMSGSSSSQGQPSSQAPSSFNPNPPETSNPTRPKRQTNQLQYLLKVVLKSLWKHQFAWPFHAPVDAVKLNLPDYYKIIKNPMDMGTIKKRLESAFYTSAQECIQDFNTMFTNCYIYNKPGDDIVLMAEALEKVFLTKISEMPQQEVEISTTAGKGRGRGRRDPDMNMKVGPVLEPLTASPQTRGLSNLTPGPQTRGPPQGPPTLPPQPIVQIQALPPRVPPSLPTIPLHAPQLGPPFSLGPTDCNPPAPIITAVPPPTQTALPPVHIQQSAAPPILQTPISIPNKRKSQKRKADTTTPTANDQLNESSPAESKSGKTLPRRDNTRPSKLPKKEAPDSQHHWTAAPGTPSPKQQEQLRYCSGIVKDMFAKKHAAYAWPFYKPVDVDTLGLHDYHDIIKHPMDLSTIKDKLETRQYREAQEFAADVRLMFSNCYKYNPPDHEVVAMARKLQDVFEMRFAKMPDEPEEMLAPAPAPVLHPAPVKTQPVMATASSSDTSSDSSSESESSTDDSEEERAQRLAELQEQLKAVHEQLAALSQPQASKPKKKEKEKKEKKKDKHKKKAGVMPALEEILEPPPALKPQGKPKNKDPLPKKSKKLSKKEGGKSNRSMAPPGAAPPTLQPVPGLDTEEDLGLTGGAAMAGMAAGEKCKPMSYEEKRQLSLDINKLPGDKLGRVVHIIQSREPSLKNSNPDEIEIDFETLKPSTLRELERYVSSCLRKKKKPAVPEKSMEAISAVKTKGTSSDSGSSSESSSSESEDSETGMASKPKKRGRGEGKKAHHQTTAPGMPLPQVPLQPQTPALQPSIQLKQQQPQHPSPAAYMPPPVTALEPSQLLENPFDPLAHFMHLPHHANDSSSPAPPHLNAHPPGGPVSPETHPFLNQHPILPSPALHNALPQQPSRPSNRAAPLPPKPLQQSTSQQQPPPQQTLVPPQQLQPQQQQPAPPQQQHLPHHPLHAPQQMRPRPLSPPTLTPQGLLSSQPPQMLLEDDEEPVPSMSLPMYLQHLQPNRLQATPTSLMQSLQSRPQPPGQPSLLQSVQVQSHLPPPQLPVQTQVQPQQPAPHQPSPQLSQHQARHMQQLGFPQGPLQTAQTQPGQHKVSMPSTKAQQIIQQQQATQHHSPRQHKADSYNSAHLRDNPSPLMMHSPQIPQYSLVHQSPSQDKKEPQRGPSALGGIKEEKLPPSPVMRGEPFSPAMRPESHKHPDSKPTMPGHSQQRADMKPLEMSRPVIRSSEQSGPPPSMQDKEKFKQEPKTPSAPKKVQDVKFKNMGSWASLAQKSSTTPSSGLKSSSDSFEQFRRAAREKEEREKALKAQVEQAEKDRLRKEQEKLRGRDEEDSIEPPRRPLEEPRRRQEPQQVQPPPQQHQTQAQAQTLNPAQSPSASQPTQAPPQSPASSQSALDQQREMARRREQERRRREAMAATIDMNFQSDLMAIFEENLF

Cc1sc2c(c1C)C(c1ccc(Cl)cc1)=N[C@@H](CC(=O)OC(C)(C)C)c1nnc(C)n1-2
Activity [1]: 87.9% | Activity (Hh-Light2 [2]): inactive | IC50 (Medulloblastoma cell [3]): ~50 nM | Activity (Medulloblastoma cell [4]): 5.44% | Activity (Hh-Light2 [5]): inactive | Activity (Danio rerio): Active | Activity (Hh-Light2 [6]): Active | Activity (Medulloblastoma cell [7]): Active | Activity (Medulloblastoma cell [8]): Active | Activity (Hh-Light2 [9]): Active | Activity (MEF [10]): inactive | Activity (Med1 [11]): Active | Activity (Medulloblastoma cell [12]): Active | Activity (Medulloblastoma cell [13]): Active | Activity (Medulloblastoma cell [14]): Active | Activity (Hh-Light2 [15]): Active | Activity [16]: 1.61% | Activity (Hh-Light2 [17]): Active | Activity (MEF [18]): Active | Activity (Medulloblastoma cell [19]): 54.7% | Activity (Med1 [20]): Active | Activity (Medulloblastoma cell [21]): 0.64% | Activity (Medulloblastoma cell [22]): Active | Activity [23]: Non-Toxic | Activity (Medulloblastoma cell [24]): Active | Activity (Med1 [25]): Active | inhibition (Hh-Light2 [26]): Active | inhibition [27]: Active | Activity (Hh-Light2 [28]): inactive | Activity (Medulloblastoma cell [29]): 39.2% | Activity [30]: 0.35% | Activity (Med1 [31]): Active | Activity (Hh-Light2 [32]): Active | Activity [33]: 10.1% | Activity (Medulloblastoma cell [34]): Active | Activity (MEF [35]): Active | IC50 [36]: ~50 nM
